Results as given in ChEMBL document CHEMBL3860041, “Synthesis, biological evaluation and molecular modeling study of some new methoxylated 2-benzylthio-quinazoline-4(3H)-ones as nonclassical antifolates” (Bioorg Med Chem Lett, 2016).

Experiments:
Format in all cases: functional
[1] = Growth inhibition of human K562 cells at 10 uM after 48 hrs by SRB assay relative to control; details: K562, 48 h, read-out: GI
How it was run: (§1)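 NCI 60-cell-line panel, nine tumor subpanels; compounds tested at a single dose of 10 μM in the primary screen.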

[2] = Growth inhibition of human MOLT4 cells at 10 uM after 48 hrs by SRB assay relative to control; details: MOLT-4, 48 h, read-out: GI; how it was run: as §1
[3] = Growth inhibition of human A549 cells at 10 uM after 48 hrs by SRB assay relative to control; details: A549, 48 h, read-out: GI; how it was run: as §1
[4] = Growth inhibition of human HOP62 cells at 10 uM after 48 hrs by SRB assay relative to control; details: HOP-62, 48 h, read-out: GI; how it was run: as §1
[5] = Growth inhibition of human HOP92 cells at 10 uM after 48 hrs by SRB assay relative to control; details: HOP-92, 48 h, read-out: GI; how it was run: as §1
[6] = Growth inhibition of human NCI-H23 cells at 10 uM after 48 hrs by SRB assay relative to control; details: NCI-H23, 48 h, read-out: GI; how it was run: as §1
[7] = Growth inhibition of human NCI-H460 cells at 10 uM after 48 hrs by SRB assay relative to control; details: NCI-H460, 48 h, read-out: GI; how it was run: as §1
[8] = Growth inhibition of human HCT116 cells at 10 uM after 48 hrs by SRB assay relative to control; details: HCT-116, 48 h, read-out: GI; how it was run: as §1
[9] = Growth inhibition of human HT-29 cells at 10 uM after 48 hrs by SRB assay relative to control; details: HT-29, 48 h, read-out: GI; how it was run: as §1
[10] = Growth inhibition of human SF539 cells at 10 uM after 48 hrs by SRB assay relative to control; details: SF-539, 48 h, read-out: GI; how it was run: as §1
[11] = Growth inhibition of human U251 cells at 10 uM after 48 hrs by SRB assay relative to control; details: U-251, 48 h, read-out: GI
How it was run: (§2)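 Primary screen across the full NCI 60 human tumour cell line panel, which covers nine tumour subpanels. A single dose of 10 μM was applied to each line, and growth was recorded for each cell line.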

[12] = Growth inhibition of human LOXIMVI cells at 10 uM after 48 hrs by SRB assay relative to control; details: LOX IMVI, read-out: GI; how it was run: as §1
[13] = Growth inhibition of human SK-MEL-2 cells at 10 uM after 48 hrs by SRB assay relative to control; details: SK-MEL-2, 48 h, read-out: GI; how it was run: as §2
[14] = Growth inhibition of human SK-MEL-28 cells at 10 uM after 48 hrs by SRB assay relative to control; details: SK-MEL-28, 48 h, read-out: GI; how it was run: as §2
[15] = Growth inhibition of human UACC62 cells at 10 uM after 48 hrs by SRB assay relative to control; details: UACC-62, 48 h, read-out: GI; how it was run: as §2
[16] = Growth inhibition of human OVCAR5 cells at 10 uM after 48 hrs by SRB assay relative to control; details: OVCAR-5, 48 h, read-out: GI; how it was run: as §1
[17] = Growth inhibition of human OVCAR8 cells at 10 uM after 48 hrs by SRB assay relative to control; details: OVCAR-8, 48 h, read-out: GI; how it was run: as §1
[18] = Growth inhibition of human NCI/ADR-RES cells at 10 uM after 48 hrs by SRB assay relative to control; details: read-out: GI; how it was run: as §1
[19] = Growth inhibition of human 786-0 cells at 10 uM after 48 hrs by SRB assay relative to control; details: 786-0, 48 h, read-out: GI; how it was run: as §1
[20] = Growth inhibition of human Caki1 cells at 10 uM after 48 hrs by SRB assay relative to control; details: CAKI-1, 48 h, read-out: GI; how it was run: as §1
[21] = Growth inhibition of human RXF393 cells at 10 uM after 48 hrs by SRB assay relative to control; details: RXF 393, 48 h, read-out: GI; how it was run: as §1
[22] = Growth inhibition of human SN12C cells at 10 uM after 48 hrs by SRB assay relative to control; details: read-out: GI; how it was run: as §2
[23] = Growth inhibition of human UO31 cells at 10 uM after 48 hrs by SRB assay relative to control; details: UO-31, 48 h, read-out: GI; how it was run: as §2
[24] = Growth inhibition of human MDA-MB-231 cells at 10 uM after 48 hrs by SRB assay relative to control; details: MDA-MB-231, 48 h, read-out: GI; how it was run: as §1
[25] = Growth inhibition of human Hs 578T cells at 10 uM after 48 hrs by SRB assay relative to control; details: read-out: GI; how it was run: as §1
[26] = Growth inhibition of human BT549 cells at 10 uM after 48 hrs by SRB assay relative to control; details: BT-549, 48 h, read-out: GI; how it was run: as §1
[27] = Growth inhibition of human T47D cells at 10 uM after 48 hrs by SRB assay relative to control; details: read-out: GI; how it was run: as §2
Cancer cell lines [28] = experiment: Potency index, ratio of 5-fluorouracil GI50 to compound GI50 for human prostate cancer cells
How it was run: (§3)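 GI50 for each cell line came from NCI panel testing over a 5-log dose range, with 5-fluorouracil tested alongside as the reference drug. The index relates the 5-fluorouracil GI50 to the compound GI50 within each tumour subpanel.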

Cancer cell lines [29] = experiment: Potency index, ratio of 5-fluorouracil GI50 to compound GI50 for human renal cancer cells; how it was run: as §3
Cancer cell lines [30] = experiment: Potency index, ratio of 5-fluorouracil GI50 to compound GI50 for human non-small cell lung cancer cells; how it was run: as §3
[31] = Growth inhibition of human non-small cell lung cancer cells after 48 hrs by SRB assay; details: Cancer cell lines
How it was run: (§4)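 Follow-up NCI panel testing over a 5-log dose range for each cell line. GI50, TGI and LC50 were monitored, with 5-fluorouracil run as the positive control. Values are grouped by tumour subpanel.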

[32] = Growth inhibition of human colon cancer cells after 48 hrs by SRB assay; details: Cancer cell lines; how it was run: as §4
[33] = Growth inhibition of human melanoma cells after 48 hrs by SRB assay; details: Melanoma cell; how it was run: as §4
[34] = Growth inhibition of human ovarian cancer cells after 48 hrs by SRB assay; details: Cancer cell lines; how it was run: as §4
[35] = Growth inhibition of human renal cancer cells after 48 hrs by SRB assay; details: Cancer cell lines; how it was run: as §4
[36] = Growth inhibition of human breast cancer cells after 48 hrs by SRB assay; details: Cancer cell lines; how it was run: as §4
[37] = Growth inhibition of human HL-60(TB) cells at 10 uM after 48 hrs by SRB assay relative to control; details: HL-60, 48 h, read-out: GI
How it was run: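 NCI disease-oriented human tumour cell line screen: primary single-dose assay at 10 μM across the full 60-cell-line panel spanning nine tumour subpanels.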

Structure (SMILES): COc1ccc(-n2c(SCc3cc(OC)c(OC)c(OC)c3)nc3ccc(C)cc3c2=O)c(OC)c1
- inhibition of growth at 10 µM [1]: 85.6%
- inhibition of growth at 10 µM [2]: 88.7%
- inhibition of growth at 10 µM [3]: 81.1%
- inhibition of growth at 10 µM [4]: 52.6%
- inhibition of growth at 10 µM [5]: 77.3%
- inhibition of growth at 10 µM [6]: 82.2%
- inhibition of growth at 10 µM [7]: 95.4%
- inhibition of growth at 10 µM [8]: 81.9%
- inhibition of growth at 10 µM [9]: 88.8%
- inhibition of growth at 10 µM [10]: 80%
- inhibition of growth at 10 µM [11]: 75.2%
- inhibition of growth at 10 µM [12]: 68.4%
- inhibition of growth at 10 µM [13]: < 10%
- inhibition of growth at 10 µM [14]: 59.2%
- inhibition of growth at 10 µM [15]: 75.6%
- inhibition of growth at 10 µM [16]: 56.8%
- inhibition of growth at 10 µM [17]: 54.5%
- inhibition of growth at 10 µM [18]: 98.6%
- inhibition of growth at 10 µM [19]: 70.4%
- inhibition of growth at 10 µM [20]: 86.7%
- inhibition of growth at 10 µM [21]: 80.4%
- inhibition of growth at 10 µM [22]: 54.8%
- inhibition of growth at 10 µM [23]: 81.8%
- inhibition of growth at 10 µM [24]: 55.2%
- inhibition of growth at 10 µM [25]: 93.3%
- inhibition of growth at 10 µM [26]: 67.9%
- inhibition of growth at 10 µM [27]: 66.9%
- RatioGI50 (Cancer cell lines [28]): 2 - 10
- RatioGI50 (Cancer cell lines [29]): 2 - 10
- RatioGI50 (Cancer cell lines [30]): 2 - 10
- GI50 [31]: 17.7 µM
- LC50 (concentration killing 50% of cells) [31]: > 100 µM
- TGI [31]: 96.5 µM
- GI50 [32]: 4.4 µM
- LC50 [32]: > 100 µM
- TGI [32]: 87.4 µM
- GI50 [33]: 4.2 µM
- LC50 [33]: 89.9 µM
- TGI [33]: 77.4 µM
- GI50 [34]: 5.1 µM
- LC50 (50% lethal concentration) [34]: > 100 µM
- TGI [34]: 86.7 µM
- GI50 [35]: 15.4 µM
- LC50 [35]: > 100 µM
- TGI [35]: 92.5 µM
- GI50 [36]: 4.1 µM
- LC50 [36]: > 100 µM
- TGI [36]: 84.9 µM

Structure (SMILES): COc1cc(CSc2nc3ccc(C)cc3c(=O)n2Cc2ccccc2)cc(OC)c1OC
- inhibition of growth at 10 µM [37]: 83%
- inhibition of growth at 10 µM [1]: 86.2%
- inhibition of growth at 10 µM [2]: 69.2%
- inhibition of growth at 10 µM [3]: 60%
- inhibition of growth at 10 µM [4]: 60%
- inhibition of growth at 10 µM [5]: 43.4%
- inhibition of growth at 10 µM [6]: 78.7%
- inhibition of growth at 10 µM [7]: 82.3%
- inhibition of growth at 10 µM [8]: 74.9%
- inhibition of growth at 10 µM [9]: 89.5%
- inhibition of growth at 10 µM [11]: 67%
- inhibition of growth at 10 µM [12]: 60.2%
- inhibition of growth at 10 µM [13]: 99.1%
- inhibition of growth at 10 µM [14]: 48%
- inhibition of growth at 10 µM [15]: 78.6%
- inhibition of growth at 10 µM [16]: 54.7%
- inhibition of growth at 10 µM [17]: 64.9%
- inhibition of growth at 10 µM [18]: 87.3%
- inhibition of growth at 10 µM [19]: 53.2%
- inhibition of growth at 10 µM [20]: 71.3%
- inhibition of growth at 10 µM [22]: 60%
- inhibition of growth at 10 µM [23]: 68%
- inhibition of growth at 10 µM [24]: 55.6%
- inhibition of growth at 10 µM [25]: 79.3%
- inhibition of growth at 10 µM [26]: 65.2%
- inhibition of growth at 10 µM [27]: 65.9%
- RatioGI50 (Cancer cell lines [28]): 10
- RatioGI50 (Cancer cell lines [29]): 10
- RatioGI50 (Cancer cell lines [30]): 10
- GI50 [31]: 4 µM
- LC50 (concentration killing 50% of cells) [31]: 98.2 µM
- TGI [31]: 65.9 µM
- GI50 [32]: 1.6 µM
- LC50 [32]: 87.1 µM
- TGI [32]: 76.1 µM
- GI50 [33]: 3.2 µM
- LC50 [33]: > 100 µM
- TGI [33]: 58.4 µM
- GI50 [34]: 3.3 µM
- LC50 (50% lethal concentration) [34]: 92.7 µM
- TGI [34]: 57.6 µM
- GI50 [35]: 4.3 µM
- LC50 [35]: 97.9 µM
- TGI [35]: 61.4 µM
- GI50 [36]: 2.8 µM
- LC50 [36]: > 100 µM
- TGI [36]: 47.5 µM
